Source: ChEMBL document CHEMBL4819102, “SAR insights into TET2 catalytic domain inhibition: Synthesis of 2-Hydroxy-4-Methylene-pentanedicarboxylates” (Bioorg Med Chem, 2021)
Active and inactive are the calls of the source. The rule behind the calls is not given here.

Key:
THP-1 [1] = experiment: Inhibition of TET in human THP-1 cells assessed as reduction in 5hmc/5mc level at 25 uM incubated for 12 hrs by dot blot analysis relative to control; type: cell-based
In short: (§1)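 THP1 cells at 0.3x10^6/mL exposed 12 h to ester prodrugs (25, 50, 100 µM) with 100 µM sodium ascorbate. Genomic DNA denatured in NaOH/EDTA at 95 °C, two-fold serial dilutions dot-blotted, probed with anti-5hmC and anti-5mC antibodies, and loading checked by methylene blue. Inhibition taken from the 5hmC/5mC ratio; means of at least three experiments, below 5% reported not detected.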

THP-1 [2] = experiment: Inhibition of TET in human THP-1 cells assessed as reduction in 5hmc/5mc level at 50 uM incubated for 12 hrs by dot blot analysis relative to control; type: cell-based; in short: as §1
THP-1 [3] = experiment: Inhibition of TET in human THP-1 cells assessed as reduction in 5hmc/5mc level at 100 uM incubated for 12 hrs by dot blot analysis relative to control; type: cell-based; in short: as §1
[4] = Inhibition of TET (unknown origin); design: species or system Homo sapiens
[5] = target: T1, Methylcytosine dioxygenase TET2 (Homo sapiens, UniProt Q6N021); experiment: Inhibition of recombinant human GST-tagged TET2 (1099 to 1936 residues) expressed in Escherichia coli BL21 (DE3)pLysS assessed as reduction in 5hmc level incubated for 2 hrs by ELISA
[6] = target: T2, Methylcytosine dioxygenase TET1 (Homo sapiens, UniProt Q8NFU7); experiment: Inhibition of TET1 (unknown origin) at 10 mM in presence of alpha-KG relative to control
[7] = target: T2, Methylcytosine dioxygenase TET1; experiment: Inhibition of TET1 (unknown origin) at 50 mM in presence of alpha-KG relative to control
[8] = target: T1, Methylcytosine dioxygenase TET2; conditions: dose 10.0 mM
[9] = target: T1, Methylcytosine dioxygenase TET2; conditions: dose 50.0 mM
[10] = target: T2, Methylcytosine dioxygenase TET1; experiment: Inhibition of TET1 (unknown origin)
[11] = target: T3, Methylcytosine dioxygenase TET3 (Homo sapiens, UniProt O43151); experiment: Inhibition of TET3 (unknown origin)
[12] = target: T1, Methylcytosine dioxygenase TET2; experiment: Potency index, ratio of IC50 of NOG to IC50 of compound for inhibition of recombinant human GST-tagged TET2 (1099 to 1936 residues) expressed in Escherichia coli BL21 (DE3)pLysS assessed as reduction in 5hmc level incubated for 2 hrs by ELISA
[13] = target: T2, Methylcytosine dioxygenase TET1; experiment: Inhibition of recombinant human N-terminal Flag-tagged TET1 (1418 to 2136 residues) expressed in Baculovirus infected Sf9 cells assessed as reduction in 5hmc level incubated for 2 hrs by ELISA
[14] = target: T3, Methylcytosine dioxygenase TET3; experiment: Inhibition of recombinant human N-terminal Flag-tagged C-terminal His-tagged TET3 (824 to 1795 residues) expressed in Baculovirus infected Sf9 cells assessed as reduction in 5hmc level incubated for 2 hrs by ELISA
[15] = target: T1, Methylcytosine dioxygenase TET2; experiment: Binding affinity to human recombinant TET2 (1099 to 1936) catalytic domain assessed as dissociation constant by micro-scale thermophoresis analysis
[16] = target: T1, Methylcytosine dioxygenase TET2; experiment: Reversible inhibition of recombinant human GST-tagged TET2 (1099 to 1936 residues) expressed in Escherichia coli BL21 (DE3)pLysS assessed as restoration of enzyme activity in presence of alpha-KG at 20 uM incubated for 2 hrs by ELISA
In short: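 TET2 catalytic domain (100 nM) preincubated with 12.5 µM inhibitor, then α-KG added at increasing concentrations. Anti-5hmC/HRP detection, TMB read at 450 nm; activity expressed relative.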

T2 sequence (Q8NFU7 whole entry): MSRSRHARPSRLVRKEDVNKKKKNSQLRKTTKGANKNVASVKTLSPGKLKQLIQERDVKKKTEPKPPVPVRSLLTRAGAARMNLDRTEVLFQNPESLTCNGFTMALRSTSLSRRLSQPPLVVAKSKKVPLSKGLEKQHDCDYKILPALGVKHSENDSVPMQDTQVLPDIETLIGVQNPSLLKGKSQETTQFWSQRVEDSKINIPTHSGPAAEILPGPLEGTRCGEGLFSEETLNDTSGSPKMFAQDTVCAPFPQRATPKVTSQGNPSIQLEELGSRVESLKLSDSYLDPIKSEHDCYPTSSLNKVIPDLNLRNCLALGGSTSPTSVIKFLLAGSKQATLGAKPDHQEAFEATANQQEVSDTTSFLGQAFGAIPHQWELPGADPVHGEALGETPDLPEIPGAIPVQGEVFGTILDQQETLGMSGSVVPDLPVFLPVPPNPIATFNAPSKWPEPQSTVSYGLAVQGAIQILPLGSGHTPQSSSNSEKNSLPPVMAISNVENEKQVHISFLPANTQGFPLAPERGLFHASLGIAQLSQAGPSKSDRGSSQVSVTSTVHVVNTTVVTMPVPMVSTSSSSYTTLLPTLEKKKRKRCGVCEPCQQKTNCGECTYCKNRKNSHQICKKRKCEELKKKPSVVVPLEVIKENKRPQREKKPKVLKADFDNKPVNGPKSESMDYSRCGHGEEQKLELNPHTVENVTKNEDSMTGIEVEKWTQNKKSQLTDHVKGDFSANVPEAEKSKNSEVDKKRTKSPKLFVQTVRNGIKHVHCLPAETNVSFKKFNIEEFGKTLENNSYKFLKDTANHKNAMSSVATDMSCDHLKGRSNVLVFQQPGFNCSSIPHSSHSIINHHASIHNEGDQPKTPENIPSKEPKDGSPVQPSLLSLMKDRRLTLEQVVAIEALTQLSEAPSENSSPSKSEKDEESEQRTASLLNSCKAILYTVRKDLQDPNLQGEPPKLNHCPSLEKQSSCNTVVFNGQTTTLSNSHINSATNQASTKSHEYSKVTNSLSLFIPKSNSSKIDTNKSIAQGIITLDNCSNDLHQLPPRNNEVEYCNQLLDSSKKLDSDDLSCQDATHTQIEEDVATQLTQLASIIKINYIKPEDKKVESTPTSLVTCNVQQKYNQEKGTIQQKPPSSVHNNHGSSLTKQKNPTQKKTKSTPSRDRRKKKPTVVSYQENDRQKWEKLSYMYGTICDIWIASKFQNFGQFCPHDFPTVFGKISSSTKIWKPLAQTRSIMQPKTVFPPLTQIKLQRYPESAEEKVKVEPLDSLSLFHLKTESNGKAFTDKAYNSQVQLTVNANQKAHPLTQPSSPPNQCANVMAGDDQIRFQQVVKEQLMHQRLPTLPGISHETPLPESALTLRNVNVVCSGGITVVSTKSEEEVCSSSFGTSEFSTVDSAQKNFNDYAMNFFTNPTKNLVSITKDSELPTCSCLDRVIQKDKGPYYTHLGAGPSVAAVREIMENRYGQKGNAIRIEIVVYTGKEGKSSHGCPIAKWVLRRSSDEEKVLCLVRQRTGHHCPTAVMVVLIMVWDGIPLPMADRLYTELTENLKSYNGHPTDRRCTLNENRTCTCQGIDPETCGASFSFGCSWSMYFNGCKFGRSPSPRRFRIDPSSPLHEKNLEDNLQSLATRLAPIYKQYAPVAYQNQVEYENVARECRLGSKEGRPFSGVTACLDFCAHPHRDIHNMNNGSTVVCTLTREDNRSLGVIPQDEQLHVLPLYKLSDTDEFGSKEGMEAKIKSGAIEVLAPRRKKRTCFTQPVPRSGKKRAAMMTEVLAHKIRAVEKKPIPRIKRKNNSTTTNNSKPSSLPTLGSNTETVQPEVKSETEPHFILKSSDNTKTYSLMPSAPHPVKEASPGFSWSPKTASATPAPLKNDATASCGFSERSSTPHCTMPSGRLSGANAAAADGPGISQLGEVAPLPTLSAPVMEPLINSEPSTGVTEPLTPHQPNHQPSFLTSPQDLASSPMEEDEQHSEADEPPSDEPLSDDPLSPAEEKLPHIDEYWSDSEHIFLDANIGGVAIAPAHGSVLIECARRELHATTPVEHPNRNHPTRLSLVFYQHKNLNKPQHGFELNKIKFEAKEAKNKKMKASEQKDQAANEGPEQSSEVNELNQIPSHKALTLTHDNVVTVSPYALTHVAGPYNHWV

| SMILES | inhibition (THP-1 [1]) [%] | inhibition (THP-1 [2]) [%] | inhibition (THP-1 [3]) [%] | also measured |
| --- | --- | --- | --- | --- |
| COC(=O)C(=O)CC(C)C(=O)OC (centres undefined) | < 5 | < 5 | < 5 |  |
| CCOC(=O)C(C)CC(F)(F)C(=O)OCC (centres undefined) | 14 | 9 | 22 |  |
| C=C(NC(C)=O)C(=O)OC | < 5 | < 5 | < 5 |  |
| COC(=O)CCC(=O)OC | < 5 | 7 | 15 |  |
| O=C(O)CC[C@H](O)C(=O)O |  |  |  | IC50 [4]: 3600 µM |
| O=C(O)/C=C/C(=O)C(=O)O |  |  |  | IC50 [5]: 107 µM |
| COC(=O)/C=C/C(=O)OC | < 5 | 21 | 33 |  |
| COC(=O)CNC(=O)C(=O)OC | 56 | 62 | 64 |  |
| O=C(O)CC[C@@H](O)C(=O)O |  |  |  | IC50 [4]: 6400 µM; inhibition [6]: 28%; inhibition [7]: 47%; inhibition [8]: 33%; inhibition [9]: 83% |
| C=C(CC(O)C(=O)OCC)C(=O)OCC (racemic) | 55 | 68 | 73 |  |
| C=C(CC(C)(O)C(=O)OCC)C(=O)OCC (racemic) | 54 | 71 | 80 |  |
| CCOC(=O)C(O)CC1(C(=O)OCC)CC1 (racemic) | < 5 | < 5 | < 5 |  |
| O=C(O)CNC(=O)C(=O)O [N-OXALYLGLYCINE] |  |  |  | IC50 [4]: 80 µM |
| C=C(CCC(=O)OC)C(=O)OC | < 5 | 7 | 22 |  |
| O=C(C[C@@H](O)CCc1ccc(O)c(O)c1)O[C@@H]1Cc2c(O)cc(O)cc2C[C@@H]1c1ccc(O)c(O)c1 |  |  |  | IC50 [10]: 3.48 µM; IC50 [11]: 2.31 µM |
| CCC(CC(=O)C(=O)OC)C(=O)OC (centres undefined) | < 5 | < 5 | < 5 |  |
| C=C(CC(F)(F)C(=O)OCC)C(=O)OCC | 12 | 20 | 29 |  |
| O=C(O)CCC(=O)O [SUCCINIC ACID] |  |  |  | IC50 [4]: 2800 µM |

| SMILES | inhibition (THP-1 [1]) [%] | inhibition (THP-1 [2]) [%] | inhibition (THP-1 [3]) [%] | also measured |
| --- | --- | --- | --- | --- |
| CCOC(=O)C(C)CC(O)C(=O)OCC (racemic) | < 5 | 14 | 41 |  |
| CC(C)CC(NC(=O)C(=O)O)C(=O)O (centres undefined) |  |  |  | IC50 [4]: 18.1 µM |
| C=C(CC(F)C(=O)OCC)C(=O)OCC (racemic) | 9 | 11 | 41 |  |
| C=C(C[C@H](O)C(=O)O)C(=O)O |  |  |  | IC50 [5]: 10.5 µM; Ratio IC50 [12]: 2 |
| COC(=O)CCC(O)C(=O)OC (centres undefined) | 9 | 18 | 29 |  |
| COC(=O)/C=C/C(=O)C(=O)OC | 7 | 17 | 34 |  |
| COC(=O)CCC(=O)C(=O)OC | < 5 | < 5 | < 5 |  |
| C=C(CC(O)(C(=O)OCC)C(C)C)C(=O)OCC (racemic) | 17 | 37 | 43 |  |
| C=C(CC(C)O)C(=O)OCC (racemic) | 15 | 27 | 47 |  |
| C=C(CC(O)(C(=O)OCC)C(F)(F)F)C(=O)OCC (racemic) | 49 | 67 | 79 |  |
| O=C(O)/C=C/C(=O)O [FUMARIC ACID] |  |  |  | IC50 [4]: 2400 µM |
| C=C(CC(O)C(=O)O)C(=O)O (centres undefined) |  |  |  | Ratio IC50 [12]: 2; IC50 [13]: 1.5 µM; IC50 [14]: 8.8 µM; Kd [15]: 0.3 µM; inhibition [16]: Active |
| C=C(CC(O)(CC)C(=O)OCC)C(=O)OCC (racemic) | 29 | 45 | 48 |  |
| CCOC(=O)C(=O)CC1(C(=O)OCC)CC1 | 19 | 29 | 33 |  |
| C=C(C[C@@H](O)C(=O)O)C(=O)O |  |  |  | IC50 [5]: 11 µM; Ratio IC50 [12]: 2 |
| C=C(CC(Cl)C(=O)OC)C(=O)OC (centres undefined) | 40 | 54 | 66 |  |
| C=C(CC(=O)C(=O)OCC)C(=O)OCC | < 5 | 27 | 44 |  |
